The values below come from ChEMBL document CHEMBL4513216, “Probing the Open Global Health Chemical Diversity Library for Multistage-Active Starting Points for Next-Generation Antimalarials” (ACS Infect Dis, 2020).

SMILES strings stand for the structures.

This series can be described thus: Toxicity liver stage against HepG2, at 10uM. Format: cell-based. Set-up: test concentration 10 uM, cell line HepG2-A16-CD81EGFP. The following applies: human, HepG2-A16-CD81EGFP cells; read-out: INHIBITION
Summed up: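 Uninfected HepG2-A16-CD81EGFP cells, 3 × 10^3 per well, 1536-well, plated on prespotted compound at 10 μM final, parasite-free screening media added to match infected plates; puromycin 10 μM positive, DMSO 0.5% negative; run in parallel with 48 h PbLuc assay at 37 °C, 5% CO2; viability by CellTiter-Glo luminescence, normalized to controls.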
On to `CN(CC1COc2ccccc2O1)C(=O)C1=NN(C)C(=O)CC1` (configuration not stated), for which the cytotoxicity at 10 µM is -52.2%. Take `O=C(c1ccc2ccc(N3CCN(CC4CC4)CC3)n2c1)N1CCCO1`: the cytotoxicity at 10 µM came to 9.81%. With `COC(=O)NCC(=O)NC1CC(C)(C)Cc2oc(C)cc21` (configuration not stated), the cytotoxicity at 10 µM was -20.8%. `Cc1cccc(CN2C(=O)CO[C@@H]3CN(Cc4nccn4C)C[C@H]32)c1`: the cytotoxicity at 10 µM was -16.7%. Regarding `COc1ccc(OC)c(CNc2c(O)c(=O)c2=O)c1`, the cytotoxicity at 10 µM was determined as 7.08%.

As for `CC(C)c1noc(CN2CCN(C(=O)c3ccncc3F)CC2)n1`, the cytotoxicity at 10 µM is -10.9%. For `O=C(Nc1nnc(N2CCCCC2)[nH]1)c1cccs1`, the cytotoxicity at 10 µM was -10.7%.

For `CCc1ccc(-n2nnc(C(=O)O)c2-c2ccccn2)cc1`, the cytotoxicity at 10 µM was -1.92%. `Cc1nnc(SC2CCN(c3sccc3C#N)C2=O)s1` (configuration not stated): the cytotoxicity at 10 µM is -7.22%. For `O=C(C(c1ccccc1)S(=O)(=O)c1ccccc1)N1CCCCC1` (configuration not stated) the value was -6.01%; for `CCCc1nc(CN2CCOC(Cn3cncn3)C2)cs1` (configuration not stated), -8.44%. Take `CN(Cc1cnn(C)c1)C(=O)NCCc1ccc2c(c1)OCCO2`: the cytotoxicity at 10 µM is -15.4%. `N#Cc1cc(S(N)(=O)=O)ccc1NC1CCc2c(F)cccc21` (configuration not stated): the cytotoxicity at 10 µM was -12.4%. For `Cc1n[nH]c(C)c1NC(=O)C1CCCN(C(=O)NCC(C)C)C1` (configuration not stated) the value was 11%; for `O=C(c1ccc[nH]1)N1CCO[C@]2(CCC[C@@H]2COc2cccnc2)C1`, 9.46%.

Take `CC(C)(C)c1ncc(C(=O)NCc2cccc(C(=O)N3CCCC3)c2)s1`: the cytotoxicity at 10 µM is -4.57%.

With `Cn1cnc2c1CCN(CCS(=O)(=O)c1ccccc1)C2`, the cytotoxicity at 10 µM was -3.32%.

As for `Cc1cccc(OCCC(=O)N2CCCN(CC(N)=O)CC2)c1C`, the cytotoxicity at 10 µM is -7.28%.

Consider `Cc1nc(C)n(CC2CCCN2CC(=O)NCCc2ccccc2)n1` (configuration not stated), for which the cytotoxicity at 10 µM was -16.5%. As to `O=C1CC(N(C(=O)c2csc(-c3ccccc3)n2)C2CC2)C(=O)N1` (configuration not stated), the cytotoxicity at 10 µM is 15.2%. Consider `CCNC(=O)CN1CCCC(c2ccc(C(=O)O)cc2)C1` (configuration not stated), for which the cytotoxicity at 10 µM was 8.57%. Turning to `Cc1c(C(=O)N2CCN(c3ccccn3)CC2)n(C)c2ccc(Cl)cc12`, the cytotoxicity at 10 µM was determined as 3.95%. In the case of `Cc1nc([C@H]2C[C@H]3CN(C(=O)c4ccoc4C)CC[C@@H]3O2)no1`, the cytotoxicity at 10 µM was 0.369%. On to `Fc1ccc(-c2noc(C3COCCO3)n2)cc1F` (configuration not stated), for which the cytotoxicity at 10 µM is -1.21%. Consider `Cc1ccc(N2CCC3(CCN(Cc4ccccn4)CC3)CC2)nn1`, for which the cytotoxicity at 10 µM turned out to be 7.37%. Regarding `O=C(CCCOCc1ccccc1)N1CCCC(n2cncn2)C1` (configuration not stated), the cytotoxicity at 10 µM was -17.5%.

Regarding `CN(Cc1ccc([S+](C)[O-])cc1)c1ccc(C(F)(F)F)cn1` (configuration not stated), the cytotoxicity at 10 µM was -1.32%. Then `CC(C)C(=O)NC(Cc1cc(N(C)C)nc(C2CC2)n1)c1ccccc1` (configuration not stated), with 3.37%. `CN(C)C(=O)COC[C@@]12CCC[C@@H]1CN(C1CCC1)C2`: the cytotoxicity at 10 µM was -1.25%. `Cc1noc(C)c1S(=O)(=O)N1CCC(Oc2cccnn2)CC1`: the cytotoxicity at 10 µM turned out to be 0.0701%. Consider `Cc1ccc(C(=O)N2CCN(Cc3ccc(C#N)cc3)CC2)n1C`, for which the cytotoxicity at 10 µM was -9.65%. `c1cncc(C2COC3(CCN(Cc4nccs4)CC3)C2)c1` (configuration not stated): the cytotoxicity at 10 µM stood at 1.7%. With `CCN(CC(=O)NC(C)C)S(=O)(=O)N1CCCCC1C` (configuration not stated), the cytotoxicity at 10 µM is -1.14%. As for `COc1ncccc1C(=O)N(C)Cc1nc(-c2ccccn2)no1`, the cytotoxicity at 10 µM came out at 3.38%.

With `Cc1cc(C)n(C2CN(Cc3ccc(C(=O)N4CCCC4)cc3)C2)n1`, the cytotoxicity at 10 µM turned out to be 1.89%.

Consider `O=c1[nH]nc2c(S(=O)(=O)N3CCCCCC3)cccn12`, for which the cytotoxicity at 10 µM turned out to be 2.1%. Turning to `Cc1cc2c(=O)n3c(nc2s1)CCN(C(=O)c1c(C)noc1C)CC3`, the cytotoxicity at 10 µM is 17.7%. Then `O=C(NCCCOC1CCOC1)NC(C1CC1)C1CC1` (configuration not stated), with -5.36%. On to `Cn1cc(CCNC(=O)NCc2ccc3c(c2)OCCO3)cn1`, for which the cytotoxicity at 10 µM was -10.7%. Turning to `Cc1cc(C(F)(F)F)c2c(=O)n(Cc3ccon3)n(C)c2n1`, the cytotoxicity at 10 µM is 5.85%. As for `COc1ccc(C)cc1C(=O)NC1(C#N)CCOCC1`, the cytotoxicity at 10 µM amounted to 1.98%. For `Cc1ncnc2c1CCN(C(=O)c1cccc(F)c1)CC2`, the cytotoxicity at 10 µM was determined as 8.27%.

As for `Cc1cnn(CC2CN(CC(=O)N(C)c3nccs3)CCO2)c1` (configuration not stated), the cytotoxicity at 10 µM was found to be 0.385%. With `CCC(NC(=O)c1c(C(=O)O)cnn1C)c1ccc(C)cc1C` (configuration not stated), the cytotoxicity at 10 µM is -7.58%.

For `CC(O)(CNC(=O)NCCc1ccc2c(c1)CCO2)c1ccccc1` (configuration not stated), the cytotoxicity at 10 µM came to 6.36%.

For the compound `C=c1cc(C)oc1=C1NC(c2c(C)ncc3c2CCNC3)=NO1`, the cytotoxicity at 10 µM was -0.132%. Consider `CN(C)C(=O)N1Cc2ccccc2C2(CCNCC2)C1`, for which the cytotoxicity at 10 µM was 1.26%. Take `CN(Cc1ccsc1)C(=O)CN1CCc2c(ncn2C)C1`: the cytotoxicity at 10 µM was found to be 2.83%. In the case of `O=C(c1ccc(F)cc1)N1CCN2C[C@H](OCc3cccnc3)C[C@H]2C1`, the cytotoxicity at 10 µM was -85.1%. Consider `O=C(c1cccnc1O)N1CCC2(CCCO2)CC1`, for which the cytotoxicity at 10 µM came out at 7.28%.

Regarding `COc1ccc2c(c1)ncn2C[C@]1(O)CCCN2CCCC[C@@H]21`, the cytotoxicity at 10 µM is -0.71%. For `O=C(NCc1nc2cc(F)ccc2[nH]1)c1ccc[nH]1`, the cytotoxicity at 10 µM stood at 11.9%. For the compound `Cc1cc(C(=O)NCC(C)N2CCc3ccccc32)on1` (configuration not stated), the cytotoxicity at 10 µM was -22.8%.

Take `CC1CCCCN1C(=O)c1coc(COc2cccc3cnccc23)n1` (configuration not stated): the cytotoxicity at 10 µM is -143%. On to `COc1ccc2c(ccn2CCC(=O)Nc2n[nH]c(CC(C)C)n2)c1`, for which the cytotoxicity at 10 µM was 8.29%. Turning to `Cc1ncc2c(n1)CCCC2NC(=O)c1ccncc1` (configuration not stated), the cytotoxicity at 10 µM is -19.4%. With `O=C(CCCOc1ccc(F)cc1F)N1CCCC1Cn1cccn1` (configuration not stated), the cytotoxicity at 10 µM was -5.67%. As to `Cc1c[nH]nc1C1CCCCN1C(=O)CNS(C)(=O)=O` (configuration not stated), the cytotoxicity at 10 µM was -9.19%. Turning to `FC(F)(F)c1nc(C2CCNCC2)no1`, the cytotoxicity at 10 µM was 5.88%.

For the compound `CSCc1noc(CNC(=O)c2cc(C)c(C)[nH]c2=O)n1`, the cytotoxicity at 10 µM turned out to be 0.355%. As for `c1csc(CCNC2CCc3ncnn3C2)c1` (configuration not stated), the cytotoxicity at 10 µM was found to be 17.3%.

`CC(C)(NS(C)(=O)=O)C(=O)NCc1cccc(Br)c1`: the cytotoxicity at 10 µM was -2.42%. For `COc1cccc(CNC(=O)c2cc(C)nc(N3CCCCC3)n2)c1` the value was 20%; for `CCc1nn(C)c(Cl)c1CN1CCN(c2ccc(C(N)=O)cn2)CC1`, 9.83%.

For `O=C(Cn1cnnn1)NCC1(O)CCCc2ccccc21` (configuration not stated), the cytotoxicity at 10 µM is -42.3%.

Take `CCC(C)(NCC(=O)NC(C)C)c1nc(C)cs1` (configuration not stated): the cytotoxicity at 10 µM was -2.06%. On to `CCCS(=O)(=O)Nc1ccc2c(c1)OCC(C)(C)C(=O)N2C`, for which the cytotoxicity at 10 µM was -10.8%. As to `Cc1c(I)cccc1C(=O)NCc1nnc[nH]1`, the cytotoxicity at 10 µM is -2.86%. For `Cc1nn(C)c(Cl)c1C1CCCN1Cc1cn2ccsc2n1` (configuration not stated) the value was -44.5%. Then `NCC(CO)Cc1ccc(OC(F)(F)F)cc1` (configuration not stated), with 8.65%.

`Cn1c2ncccc2c(=O)n1CC(=O)NCCc1c(F)cccc1F`: the cytotoxicity at 10 µM was -5.33%.

Turning to `c1ccc(CCn2cc(-c3nc(CN4CCOCC4)no3)nn2)cc1`, the cytotoxicity at 10 µM is 1.85%. For `CCC(NC(=O)c1coc(COc2cccc(F)c2F)n1)C(=O)NC` (configuration not stated) the value was 1.03%; for `Cn1c(N2CC[C@H](O)C2)nc2cc(C(N)=O)ccc21`, 5.83%. Regarding `CCCN1CCC(c2cc(CCOc3ccc(C(F)(F)F)cc3)[nH]n2)C1` (configuration not stated), the cytotoxicity at 10 µM is -3.58%.

For `c1csc(-c2nc(CN3CCOC(Cn4cccn4)C3)co2)c1` (configuration not stated), the cytotoxicity at 10 µM is -11.1%. Take `CCc1cc(CNC(=O)C2CCCN(C(=O)NCC(C)C)C2)[nH]n1` (configuration not stated): the cytotoxicity at 10 µM was found to be 7.23%. For `CC(CCc1ccc(F)c(F)c1)NS(=O)(=O)Cc1ccon1` (configuration not stated), the cytotoxicity at 10 µM is -7.97%. Turning to `CC(C)NC(=O)[C@@H]1CN(Cc2ccc3c(c2)OCO3)C[C@H]2OCC[C@H]21`, the cytotoxicity at 10 µM turned out to be 3.65%.

Regarding `CC(Cc1ccccc1Br)NC(=O)CCS(C)(=O)=O` (configuration not stated), the cytotoxicity at 10 µM is -4.44%. On to `CC(C)c1nnc(NC(=O)NCc2cccnc2NCCN(C)C)s1`, for which the cytotoxicity at 10 µM was determined as 3.92%. Consider `CCC(C)NC(=O)c1ccc(NC(=O)CCCn2cncn2)c(C)c1` (configuration not stated), for which the cytotoxicity at 10 µM was -10.7%. On to `Cc1nn(CC(F)F)c2c1c(C(F)F)cc(=O)n2CC(=O)O`, for which the cytotoxicity at 10 µM was 2.84%. Consider `Cc1nc(CCC(=O)NCC(N)=O)cc(C2CCNCC2)n1`, for which the cytotoxicity at 10 µM was -3.03%. Then `Cc1ccc(N2CCCC(N(C)Cc3nnc(C4CC4)o3)C2)nn1` (configuration not stated), with 6.2%. As to `O=C(c1cccnc1-n1cncn1)N1CCN(CC2CC2)CC1`, the cytotoxicity at 10 µM is -10.9%. On to `CNC(=O)CCc1cc(C)nc(C2CCCCN2)n1` (configuration not stated), for which the cytotoxicity at 10 µM is -9.83%. For `COc1ccc(C)c2c1N(C(=O)c1cnc(C)s1)CCC2`, the cytotoxicity at 10 µM was -1.46%.

On to `CO[C@H]1COCCN(C(=O)c2ccc(F)cc2)C1`, for which the cytotoxicity at 10 µM was found to be 0.287%. For `Cc1cc(C(=O)N(C)CC(F)(F)C(F)(F)F)ccc1-n1cncn1` the value was 1.64%; for `CN1CCCCc2c1nc1c(c2N)CCCC1`, -0.675%; for `O=C(c1ccon1)N1CCc2ncnc(NCc3cccnc3)c2CC1`, -1.9%. Then `CCOc1ccc(C2CC(=O)NCc3nc(N)sc32)cc1CO` (configuration not stated), with -6.33%. For `CC(=O)NC1CCCN(C(=O)NCc2ccc(-c3ccn[nH]3)cc2)C1` (configuration not stated) the value was -7.84%; for `CC(C)n1ccc2c(C(=O)NC3CN4CCC3CC4)cccc21` (configuration not stated), -54.2%.

With `CC1c2ncc(COCC3CC3)n2CCN1S(=O)(=O)N(C)C` (configuration not stated), the cytotoxicity at 10 µM came out at 18.4%. Consider `CCc1nc2n(n1)CC(NCC1=Cc3ccc(OC)cc3OC1)CC2` (configuration not stated), for which the cytotoxicity at 10 µM is 4.02%.
